In ChEMBL document CHEMBL4689842, “EUbOPEN Chemogenomics Library wave 1” (2021):

Test system: Fibroblast
Assay: Multiplex assay against human fibroblast
Format: toxicity, cell-based
Method in brief: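 Cells stained live at seeding with Hoechst33342, BioTracker Green Microtubule Cytoskeleton Dye, MitoTracker Red and Annexin V Alexa Fluor 680 were imaged on a CQ1 microscope at 37°C and 5% CO2 after compound addition. Their classification by CellPathfinder machine-learning gating ran from Hoechst high-intensity objects versus normal cells, to healthy, pyknosed or fragmented nuclei among normal cells, to mitotic or apoptotic among pyknosed cells. Tubulin, mitochondrial-mass and membrane-permeability phenotypes are per cents of healthy-nucleus cells.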

[1] = 12 h, 1 µM, compound concentration 1 uM, replicate 1
[2] = 12 h, 1 µM, compound concentration 1 uM, replicate 2
[3] = 12 h, 10 µM, compound concentration 10 uM, replicate 1
[4] = 12 h, 10 µM, compound concentration 10 uM, replicate 2
[5] = 24 h, 1 µM, compound concentration 1 uM, replicate 1
[6] = 24 h, 1 µM, compound concentration 1 uM, replicate 2
[7] = 24 h, 10 µM, compound concentration 10 uM, replicate 1
[8] = 24 h, 10 µM, compound concentration 10 uM, replicate 2

CCc1cccc(CC)c1NC(=O)c1nn(C)c2c1CCc1cnc(Nc3ccc(N4CCN(C)CC4)cc3OC)nc1-2
Population Apoptotic (%) [1]: 45%
Population Fragmented Nuclei (%) [1]: 17%
Population Healthy Nuclei (%) [1]: 47%
Population Hoechst High Intensity Objects (%) [1]: 9%
Population Membrane Permeable-Phenotype (%) [1]: 8%
Population Mitochondria Different-Phenotype (%) [1]: 72%
Population Mitotic Cells (%) [1]: 54%
Population Normal (%) [1]: 90%
Population Pyknosed Nuclei (%) [1]: 34%
Population Tubulin-Different-Phenotype (%) [1]: 75%
Total Cell Count [1]: 142
Population Apoptotic (%) [2]: 50%
Population Fragmented Nuclei (%) [2]: 54%
Population Healthy Nuclei (%) [2]: 18%
Population Hoechst High Intensity Objects (%) [2]: 25%
Population Membrane Permeable-Phenotype (%) [2]: 0%
Population Mitochondria Different-Phenotype (%) [2]: 75%
Population Mitotic Cells (%) [2]: 50%
Population Normal (%) [2]: 74%
Population Pyknosed Nuclei (%) [2]: 27%
Total Cell Count [2]: 59
Population Apoptotic (%) [3]: 71%
Population Fragmented Nuclei (%) [3]: 32%
Population Healthy Nuclei (%) [3]: 46%
Population Hoechst High Intensity Objects (%) [3]: 11%
Population Membrane Permeable-Phenotype (%) [3]: 2%
Population Mitochondria Different-Phenotype (%) [3]: 11%
Population Mitotic Cells (%) [3]: 28%
Population Normal (%) [3]: 88%
Population Pyknosed Nuclei (%) [3]: 20%
Population Tubulin-Different-Phenotype (%) [3]: 18%
Total Cell Count [3]: 213
Population Apoptotic (%) [4]: 20%
Population Fragmented Nuclei (%) [4]: 51%
Population Healthy Nuclei (%) [4]: 40%
Population Hoechst High Intensity Objects (%) [4]: 21%
Population Membrane Permeable-Phenotype (%) [4]: 3%
Population Mitochondria Different-Phenotype (%) [4]: 30%
Population Mitotic Cells (%) [4]: 80%
Population Normal (%) [4]: 78%
Population Pyknosed Nuclei (%) [4]: 7%
Population Tubulin-Different-Phenotype (%) [4]: 23%
Total Cell Count [4]: 82
Population Apoptotic (%) [5]: 80%
Population Fragmented Nuclei (%) [5]: 25%
Population Healthy Nuclei (%) [5]: 29%
Population Hoechst High Intensity Objects (%) [5]: 10%
Population Membrane Permeable-Phenotype (%) [5]: 2%
Population Mitochondria Different-Phenotype (%) [5]: 89%
Population Mitotic Cells (%) [5]: 19%
Population Normal (%) [5]: 89%
Population Pyknosed Nuclei (%) [5]: 44%
Population Tubulin-Different-Phenotype (%) [5]: 78%
Total Cell Count [5]: 140
Population Apoptotic (%) [6]: 100%
Population Fragmented Nuclei (%) [6]: 61%
Population Healthy Nuclei (%) [6]: 11%
Population Hoechst High Intensity Objects (%) [6]: 30%
Population Membrane Permeable-Phenotype (%) [6]: 0%
Population Mitochondria Different-Phenotype (%) [6]: 100%
Population Mitotic Cells (%) [6]: 0%
Population Normal (%) [6]: 69%
Population Pyknosed Nuclei (%) [6]: 27%
Population Tubulin-Different-Phenotype (%) [6]: 100%
Total Cell Count [6]: 63
Population Apoptotic (%) [7]: 72%
Population Fragmented Nuclei (%) [7]: 37%
Population Healthy Nuclei (%) [7]: 46%
Population Hoechst High Intensity Objects (%) [7]: 13%
Population Membrane Permeable-Phenotype (%) [7]: 4%
Population Mitochondria Different-Phenotype (%) [7]: 11%
Population Mitotic Cells (%) [7]: 27%
Population Normal (%) [7]: 86%
Population Pyknosed Nuclei (%) [7]: 16%
Total Cell Count [7]: 262
Population Apoptotic (%) [8]: 66%
Population Fragmented Nuclei (%) [8]: 60%
Population Healthy Nuclei (%) [8]: 35%
Population Hoechst High Intensity Objects (%) [8]: 20%
Population Membrane Permeable-Phenotype (%) [8]: 6%
Population Mitochondria Different-Phenotype (%) [8]: 10%
Population Mitotic Cells (%) [8]: 33%
Population Normal (%) [8]: 80%
Population Pyknosed Nuclei (%) [8]: 3%
Population Tubulin-Different-Phenotype (%) [8]: 16%
Total Cell Count [8]: 105
